Screening results from PubChem.
Most compounds without a hit are left out; they make up all but 1.3% or so of the library.
RAD52 anneal inh = RAD52 (human) annealing inhibition | P43351 | inhibition, % at 18.7 µM | recombinant RAD52 DNA annealing, FRET fluorescence | 0.46% of 360,000 active;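 active = every replicate showing at least 50% inhibition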
FN deposit inh = fibronectin deposition inhibition; inhibition, % at 12.6 µM; AID 743247; AH1F fibroblasts, Alexa488-fibronectin deposition fluorescence, overnight; 0.086% of 350,000 active;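 active = mean inhibition across replicates of 30% or more, regardless of how many single replicates reach that level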;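 note: positive control wells lacked labelled fibronectin entirely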
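Material: AH1F fibroblast monolayer depositing Alexa488-labelled fibronectin into matrix | Input: 10000 AH1F cells/well | Medium: DMEM plus 2% serum, read in PBS | Reagent: Alexa488-fibronectin, 24 nM final in well | Compound dosing: One dose per compound, pinned | Schedule: 1 h adhesion, overnight exposure | Measured by: Fluorescence at 485 nm excitation, 525 nm emission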
RAD54 inh = RAD54 (human) branch migration inhibition | inhibition, % at 10.4 µM | 0.14% of 360,000 active | RAD54 Holliday junction branch migration, FAM/BHQ fluorescence;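 active = mean normalized replicate activity at least 40 and at least half of replicates scoring 40 or more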;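 note: 0% = median of neutral control wells and 100% = median of positive control wells; inhibitors cause a drop in the FAM fluorescence signal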
Target sequence (Q92698 whole entry, looked up): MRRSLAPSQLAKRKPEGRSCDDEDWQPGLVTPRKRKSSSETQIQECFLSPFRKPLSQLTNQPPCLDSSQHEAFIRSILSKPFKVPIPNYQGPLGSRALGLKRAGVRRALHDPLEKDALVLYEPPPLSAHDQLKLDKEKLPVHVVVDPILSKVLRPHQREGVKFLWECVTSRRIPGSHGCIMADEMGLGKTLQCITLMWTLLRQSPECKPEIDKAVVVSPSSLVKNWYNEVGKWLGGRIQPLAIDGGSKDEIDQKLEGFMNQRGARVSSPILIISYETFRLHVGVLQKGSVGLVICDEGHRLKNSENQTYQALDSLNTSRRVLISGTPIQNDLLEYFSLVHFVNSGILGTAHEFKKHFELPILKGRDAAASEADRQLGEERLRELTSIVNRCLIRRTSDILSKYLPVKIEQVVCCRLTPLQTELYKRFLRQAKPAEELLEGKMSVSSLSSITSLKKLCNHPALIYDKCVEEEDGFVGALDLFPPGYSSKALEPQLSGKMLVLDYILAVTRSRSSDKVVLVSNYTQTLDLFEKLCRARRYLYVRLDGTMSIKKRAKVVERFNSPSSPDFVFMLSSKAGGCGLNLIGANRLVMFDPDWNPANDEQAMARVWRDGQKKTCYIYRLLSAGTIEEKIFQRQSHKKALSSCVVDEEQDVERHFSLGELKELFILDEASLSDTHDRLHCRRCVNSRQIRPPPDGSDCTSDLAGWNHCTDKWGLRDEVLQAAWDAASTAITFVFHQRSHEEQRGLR
PAX8 reporter = inhibitors of PAX8 transcriptional activity in RMG-I cells | 1.2% of 360,000 active | RMG-I TPO-luciferase reporter, SteadyGlo, 24 h | inhibition, % at 12.6 µM;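 active = mean replicate inhibition at least 60% with every replicate also reaching 60%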;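 note: luciferase light reporting Pax8 driven TPO promoter activity; plate controls were median of neutral control wells for no effect and mitoxantrone controls for full effect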
* hit, by the source's call; · = no result given; ! = not active in a repeat.

SMILES	RAD52 anneal inh	FN deposit inh	RAD54 inh	PAX8 reporter
Cc1cccc(N(Cc2cc(=O)[nH]c3ccccc23)C(=O)CCl)c1	-10	-7	·	115*
C[C@H](CO)N1C[C@H](C)[C@H](CN(C)S(=O)(=O)c2ccc(F)cc2)Oc2c(NC(=O)NC3CCCCC3)cccc2C1=O	-18	-7	-4	62*
Cc1ccc(Cl)cc1N1CCN(C(=O)c2noc(C)c2[N+](=O)[O-])CC1	-11	-1	6	105*
Cc1cccc(C2(c3cccc(C)c3)CC2C(=O)Nc2ccc([N+](=O)[O-])cc2O)c1 (centres undefined)	·	23	·	95*
O=C(CNC(=O)c1ccco1)NCC(=O)OCc1c(F)cccc1Cl	-6	·	3	36
O=C(O)C(Oc1ccc(Cl)cc1)c1ccc(Cl)cc1 (centres undefined)	-1	-6	-4	-3
CCn1cc(C(=O)N2CCCC2)c(=O)c2cc(S(=O)(=O)N3CCC(C)CC3)ccc21	-12	-8	10	6
C[C@@H](O)C#Cc1ccc2c(c1)O[C@@H](CN(C)Cc1ccc(-c3ccccc3)cc1)[C@@H](C)CN([C@@H](C)CO)S2(=O)=O	-34	·	16	50
COc1ccc(/C=N/NS(=O)(=O)c2ccc(C)cc2)cc1OC(=O)c1ccccc1	·	·	-2	·
CC1=C(C)/C(=N\OS(=O)(=O)c2ccc(C)cc2)C=CC1=O	·	33*	·	63*
Cc1noc(/C=C/c2ccco2)c1S(=O)(=O)N1CCC(C(=O)N(C)Cc2ccccc2)CC1	-24	2	-2	·
C[C@H](CO)N1C[C@H](C)[C@@H](CN(C)C(=O)Nc2ccc(N3CCN(C)CC3)cc2)OCc2cn(nn2)CCCC1=O	66*!	-2	5	-2
CC(=O)c1cccc(OCC(=O)N(Cc2ccco2)c2c(N)n(Cc3ccccc3)c(=O)[nH]c2=O)c1	-26	6	-9	12
O=S(=O)(/C=C/c1ccccc1)N1CCc2ccccc2C1	1	5	-7	-3
COC(=O)C1=C(C)N(Cc2cccc(C(F)(F)F)c2)C(=NCc2ccc(OC)cc2)NC1c1cccc(C(F)(F)F)c1 (centres undefined)	17	-7	·	77*
Cc1c(S(=O)(=O)N2CCN(c3ccccc3)CC2)c(=O)n(C)c(=O)n1C	-7	0	-1	3
Cc1ccccc1S(=O)(=O)N1[C@@H]2CNC[C@H]1C2c1ccc(/C=C/c2ccccc2)cc1 (some centres undefined)	51*!	0	·	·
C=C(C)c1cccc(C(C)(C)NC(=O)N2CCN(c3ccccc3)CC2)c1	0	-5	·	-4
CCOc1ncccc1C(=O)N1CCN(c2cccc(C)c2C)CC1	0	-7	·	63*
CCc1ccc(-c2cc(C)no2)cc1S(=O)(=O)NCCN1CCC(C)CC1	-16	-10	2	7
O=C(C[C@@H]1C[C@@H]2c3cc(NS(=O)(=O)c4ccc(F)cc4)ccc3O[C@@H]2[C@H](CO)O1)NCc1ccc(-c2ccccc2)cc1	-5	16	-6	68*
c1ccc(Cc2cc[n+](Cc3ccccn3)cc2)cc1	-25	-4	·	12
COc1ccccc1S(=O)(=O)c1ccccc1[N+](=O)[O-]	-18	-3	-5	-13
COc1ccc(/C=C/C(=O)c2cc(F)ccc2OC(=O)c2ccccc2OC)cc1OC	-10	-26	·	85*
CC(=O)Nc1ccc(S(=O)(=O)N2CCN(C(=O)N3CCCCCC3)CC2)cc1	·	·	-1	·
SMILES	RAD52 anneal inh	FN deposit inh	RAD54 inh	PAX8 reporter
COc1ccc(CCN(CC(=O)NCc2ccc(F)cc2)C(=O)c2snc(C(N)=O)c2N)cc1OC	-1	4	11	-10
CC(CCC(C)C(C)(C)C)[C@@H]1CC[C@H]2C3C[C@H](OS(O)(=S)=S)[C@H]4C[C@H](OS(O)(=S)=S)[C@@H](OS(O)(=S)=S)C[C@]4(C)[C@H]3CC[C@]12C (some centres undefined) (tested in a mixture with another compound)	·	·	110*	·
CCCc1n[nH]c2c1/C(=N\OCC)CC(C)(C)C2	-6	-12	·	13
CN1CCCCN2[C@H](C1)[C@@H](c1ccc(C#Cc3ccccc3F)cc1)[C@@H]2CO	65*	·	11	-35
C[C@@H]1CCCCO[C@H](CN(C)Cc2ccc(Cl)c(Cl)c2)[C@H](C)CN([C@@H](C)CO)C(=O)c2cc(NS(=O)(=O)c3ccccc3)ccc2O1	19	·	-1	44
CC1CCCC(C)N1C(=O)CCN1C(=O)C2C3C=CC(C3)C2C1=O (centres undefined)	1	3	7	2
COc1cc(N2C(=O)C=CC2=O)ccc1N1C(=O)C=CC1=O	-10	·	·	115*
Oc1c(C(c2ccccn2)N2CCC(Cc3ccccc3)CC2)cc(Cl)c2cccnc12 (centres undefined)	-5	2	·	83*
COC(=O)CSc1ncnc2scc(-c3ccccc3)c12	-22	12	·	-11
Cc1ccc(S(=O)(=O)Nc2ccc3c(c2)C(=O)N([C@H](C)CO)C[C@@H](C)[C@H](CN(C)C(=O)Nc2ccc(F)cc2)OCCCC[C@@H](C)O3)cc1	-16	-10	-6	61*
CC1CCCN(Cc2c(O)ccc3c4c(c(=O)oc23)CCCC4)C1 (centres undefined)	4	31*	17	27
CCN(CC)CCn1c2ccccc2c2cnc(N=CN(C)C)c(C#N)c21	·	·	97*	·
Cc1noc(C)c1NC(=O)NCC[C@@H]1CC[C@H](NC(=O)Nc2cccc(Cl)c2)[C@@H](CO)O1	-13	4	-4	3
CN1C(=O)/C(=C/c2ccco2)SC1=Nc1ccc(N2CCOCC2)cc1	·	2	·	10
CN(C)CC#Cc1ccc([C@@H]2[C@H](CO)N3CCCCN(CC4CC4)C[C@@H]23)cc1	58*	3	-3	0
NC(=O)NCC#Cc1ccc2c(c1)[C@]1(C(=O)N2)[C@H](c2ccccc2OCCO)N2[C@H](c3ccccc3)[C@H](c3ccccc3)OC(=O)[C@H]2[C@@H]1C(=O)N1CCCCCCC1	-23	·	·	23
O=C(Cn1cc(C(F)(F)F)ccc1=O)Nc1cc(S(=O)(=O)N2CCOCC2)ccc1Cl	0	0	2	0
N#CC1=C(N)Oc2cc(N)ccc2C1c1cccc(Br)c1 (centres undefined)	-21	-1	-4	64*
COc1ccc(C(=O)/C=C/C(=O)N(CC(=O)NC2CCCCC2)CC2CCCO2)c(O)c1 (centres undefined)	-5	11	·	82*
C[C@H](CO)N1C[C@H](C)[C@H](CN(C)S(=O)(=O)c2ccccc2)OCCCC[C@H](C)Oc2ccc(NC(=O)Nc3ccc(C(F)(F)F)cc3)cc2C1=O	4	1	4	74*
C[C@@H]1CN([C@@H](C)CO)S(=O)(=O)c2ccc(C#CC3CCCC3)cc2O[C@H]1CN(C)Cc1cccnc1	3	-9	1	84*
C[C@H]1CN([C@@H](C)CO)C(=O)c2cc(NS(=O)(=O)c3ccc(Cl)cc3)ccc2O[C@H]1CN(C)Cc1ccc(Cl)c(Cl)c1	8	-7	2	81*
